Calls of active or inactive are those of the source. No cut-off for these calls is given here. Bridge positions count the residues as written; N and C are the ends. Square brackets hold non-standard residues; d marks the D form. Peptide text beside a SMILES is read from it. * marks the point of attachment. d(aThr) = C[C@@H](O)[C@@H](N)C(=O)O; Dhb = C/C=C(\N)C(=O)O; Propionyl = CCC(=O)*
Key:
[1] = tested on: Transient receptor potential cation channel subfamily V member 1 (Homo sapiens), Q8NER1 [C621A]; experiment: Antagonist activity at human TRPV1 C621A mutant expressed in HEK293 cell assessed as inhibition of capsaicin-induced calcium flux at 375 uM for 30 mins before capsaicin challenge measured after 48 hrs by fluorometric analysis; format: functional, cell-based
How it was run: (§1)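 HEK-293 cells on gelatin-coated plates transiently transfected with human TRPV1 mutant plasmid (200 ng/well, lipofection 4 h), then grown 48 h. Fluo-4 loaded at 37°C. […] Fluorescence read 1 min; initial rate (ΔF/sec) and ΔFmax compared with capsaicin-only control.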

[2] = target: T1, Transient receptor potential cation channel subfamily V member 1 (Homo sapiens, UniProt Q8NER1); settings: HEK293, 375 uM
[3] = tested on: Transient receptor potential cation channel subfamily V member 1 (Homo sapiens), Q8NER1 [C578A]; experiment: Antagonist activity at human TRPV1 C578A mutant expressed in HEK293 cell assessed as inhibition of capsaicin-induced calcium flux at 375 uM for 30 mins before capsaicin challenge measured after 48 hrs by fluorometric analysis; format: functional, cell-based; how it was run: as §1
[4] = target: T1, Transient receptor potential cation channel subfamily V member 1; experiment: Antagonist activity at human TRPV1 expressed in human BEAS-2B cells assessed as inhibition of capsaicin-induced calcium flux at 25 to 1000 uM preincubated for 30 mins before 2.5 uM capsaicin challenge measured after 1 min by fluorometric analysis; format: functional, cell-based
How it was run: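 Human TRPV1-expressing BEAS-2B cells loaded with Fluo-4 (1 h, ~22°C, dark), then washed into LHC-9 with 1 mM probenecid and Trypan Red containing compound. […] Ca2+ signal tracked 1 min; initial rate and ΔFmax relative to capsaicin-only cells.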

[5] = tested on: Transient receptor potential cation channel subfamily V member 1 (Homo sapiens), Q8NER1 [E649A]; experiment: Antagonist activity at human TRPV1 E649A mutant expressed in HEK293 cell assessed as inhibition of capsaicin-induced calcium flux at 375 uM for 30 mins before capsaicin challenge measured after 48 hrs by fluorometric analysis; format: functional, cell-based; how it was run: as §1
[6] = target: T1, Transient receptor potential cation channel subfamily V member 1; settings: HEK293, 375 uM; remark: listed apart in the source
[7] = tested on: Transient receptor potential cation channel subfamily V member 1 (Homo sapiens), Q8NER1 [E600V]; experiment: Antagonist activity at human TRPV1 E600V mutant expressed in HEK293 cell assessed as inhibition of capsaicin-induced calcium flux at 375 uM for 30 mins before capsaicin challenge measured after 48 hrs by fluorometric analysis; format: functional, cell-based; how it was run: as §1
[8] = tested on: Transient receptor potential cation channel subfamily V member 1 (Homo sapiens), Q8NER1 [F660A]; experiment: Antagonist activity at human TRPV1 F660A mutant expressed in HEK293 cell assessed as inhibition of capsaicin-induced calcium flux at 375 uM for 30 mins before capsaicin challenge measured after 48 hrs by fluorometric analysis; format: functional, cell-based; how it was run: as §1
[9] = target: T1, Transient receptor potential cation channel subfamily V member 1; experiment: Antagonist activity at human TRPV1 expressed in human BEAS-2B cells assessed as inhibition of capsaicin-induced calcium flux at 25 to 1000 uM co-treated with 2.5 uM capsaicin measured after 30 mins by fluorometric analysis; format: functional, cell-based
How it was run: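 BEAS-2B cells stably overexpressing human TRPV1, grown to confluence in LHC-9. Loaded 1 h at ~22°C in the dark with Fluo-4 reagent, then washed into LHC-9 with 1 mM probenecid and Trypan Red. […] Fluorescence followed 1 min; rate and ΔFmax versus capsaicin-only control.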

[10] = tested on: Transient receptor potential cation channel subfamily V member 1 (Homo sapiens), Q8NER1 [N604A]; experiment: Antagonist activity at human TRPV1 N604A mutant expressed in HEK293 cell assessed as inhibition of capsaicin-induced calcium flux at 375 uM for 30 mins before capsaicin challenge measured after 48 hrs by fluorometric analysis; format: functional, cell-based; how it was run: as §1
[11] = target: T1, Transient receptor potential cation channel subfamily V member 1; settings: HEK293, 375 uM; remark: listed apart in the source
[12] = target: Transient receptor potential cation channel subfamily V member 1 (Mus musculus) (UniProt Q704Y3); experiment: Antagonist activity at TRPV1 channel in C57B1 mouse dorsal root ganglion cells assessed as inhibition of capsaicin-induced calcium flux at 125 uM after 3 hrs by fluorometric analysis in presence of 10 ug/ml translational inhibitor cycloheximide; format: functional, tissue-based
[13] = target: Transient receptor potential cation channel subfamily V member 1 (Mus musculus) (UniProt Q704Y3); experiment: Antagonist activity at TRPV1 channel in C57B1 mouse dorsal root ganglion cells assessed as inhibition of capsaicin-induced calcium flux at 125 uM after 3 hrs by fluorometric analysis in presence of 5.6 ug/ml trafficking inhibitor brefeldin A; format: functional, tissue-based
[14] = target: Transient receptor potential cation channel subfamily V member 1 (Mus musculus) (UniProt Q704Y3); experiment: Antagonist activity at TRPV1 channel in C57B1 mouse dorsal root ganglion cells assessed as inhibition of capsaicin-induced calcium flux at 125 uM after 3 hrs by fluorometric analysis in presence of 6.3 ug/ml transcriptional inhibitor actinomycin D; format: functional, tissue-based
[15] = target: Transient receptor potential cation channel subfamily V member 1 (Mus musculus) (UniProt Q704Y3); experiment: Antagonist activity at TRPV1 channel in C57B1 mouse dorsal root ganglion cells assessed as inhibition of capsaicin-induced calcium flux at 125 uM after 3 hrs by fluorometric analysis; format: functional, tissue-based
[16] = target: Transient receptor potential cation channel subfamily V member 1 (Mus musculus) (UniProt Q704Y3); experiment: Antagonist activity at TRPV1 channel in C57B1 mouse dorsal root ganglion cells assessed as inhibition of capsaicin-induced calcium flux at 125 uM after 5 mins by fluorometric analysis in presence of at 25 mM of KCl; format: functional, tissue-based
How it was run: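 Mouse C57B1 cervical/lumbar DRG neurons, Fura-2 AM calcium imaging at 20–25°C, each neuron analysed separately. […] Final 25 or 100 mM KCl pulses check viability.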

Sequence of Transient receptor potential cation channel subfamily V member 1 (Mus musculus) (Q704Y3 whole entry): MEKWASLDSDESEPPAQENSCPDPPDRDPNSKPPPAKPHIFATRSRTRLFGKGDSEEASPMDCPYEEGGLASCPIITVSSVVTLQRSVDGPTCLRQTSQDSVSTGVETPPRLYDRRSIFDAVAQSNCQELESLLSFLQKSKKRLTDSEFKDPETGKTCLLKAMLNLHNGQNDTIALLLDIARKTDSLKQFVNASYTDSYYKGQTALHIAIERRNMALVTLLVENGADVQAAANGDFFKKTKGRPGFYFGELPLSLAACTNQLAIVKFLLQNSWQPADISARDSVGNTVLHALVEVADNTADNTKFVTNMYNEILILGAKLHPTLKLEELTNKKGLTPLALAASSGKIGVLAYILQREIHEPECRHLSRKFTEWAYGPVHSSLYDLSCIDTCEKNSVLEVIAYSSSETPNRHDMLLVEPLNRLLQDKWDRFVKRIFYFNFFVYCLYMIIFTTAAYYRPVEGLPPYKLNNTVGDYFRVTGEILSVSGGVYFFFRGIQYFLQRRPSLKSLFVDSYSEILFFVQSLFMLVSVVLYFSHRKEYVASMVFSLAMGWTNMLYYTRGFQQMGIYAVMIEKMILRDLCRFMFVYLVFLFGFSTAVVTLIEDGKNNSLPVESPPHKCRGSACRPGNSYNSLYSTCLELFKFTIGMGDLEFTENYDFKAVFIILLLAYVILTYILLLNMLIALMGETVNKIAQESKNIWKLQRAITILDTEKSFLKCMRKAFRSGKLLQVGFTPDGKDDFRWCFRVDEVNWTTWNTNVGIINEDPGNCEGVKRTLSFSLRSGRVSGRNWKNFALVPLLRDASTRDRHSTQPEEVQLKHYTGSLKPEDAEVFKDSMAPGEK
T1 sequence (Q8NER1 whole entry): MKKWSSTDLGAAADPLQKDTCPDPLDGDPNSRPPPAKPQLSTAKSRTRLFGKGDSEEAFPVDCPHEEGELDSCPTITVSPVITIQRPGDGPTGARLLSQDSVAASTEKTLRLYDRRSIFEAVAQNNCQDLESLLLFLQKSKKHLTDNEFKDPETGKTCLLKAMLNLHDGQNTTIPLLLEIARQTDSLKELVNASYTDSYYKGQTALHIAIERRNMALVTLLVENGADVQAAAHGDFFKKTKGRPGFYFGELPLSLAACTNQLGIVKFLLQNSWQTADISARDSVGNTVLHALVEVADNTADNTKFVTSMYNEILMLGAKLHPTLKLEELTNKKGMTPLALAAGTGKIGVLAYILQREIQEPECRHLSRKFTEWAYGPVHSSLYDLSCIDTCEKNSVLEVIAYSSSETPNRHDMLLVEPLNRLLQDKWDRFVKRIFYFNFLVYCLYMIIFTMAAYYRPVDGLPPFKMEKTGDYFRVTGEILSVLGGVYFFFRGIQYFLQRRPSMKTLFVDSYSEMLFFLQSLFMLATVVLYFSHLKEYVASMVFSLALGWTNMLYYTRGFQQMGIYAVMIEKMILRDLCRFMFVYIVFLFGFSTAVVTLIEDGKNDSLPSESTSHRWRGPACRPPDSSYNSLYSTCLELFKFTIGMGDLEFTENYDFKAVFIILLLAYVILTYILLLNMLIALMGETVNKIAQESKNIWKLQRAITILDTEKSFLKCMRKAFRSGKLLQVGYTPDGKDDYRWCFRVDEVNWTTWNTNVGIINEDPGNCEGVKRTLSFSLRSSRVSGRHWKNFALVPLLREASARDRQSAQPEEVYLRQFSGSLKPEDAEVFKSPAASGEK
Sequence of Transient receptor potential cation channel subfamily V member 1 (Homo sapiens), Q8NER1 [N604A] (Q8NER1 whole entry N604A): as the sequence (Q8NER1 whole entry) above, with N604A counted along it
Sequence of Transient receptor potential cation channel subfamily V member 1 (Homo sapiens), Q8NER1 [C578A] (Q8NER1 whole entry C578A): as the sequence (Q8NER1 whole entry) above, with C578A counted along it
Sequence of Transient receptor potential cation channel subfamily V member 1 (Homo sapiens), Q8NER1 [E649A] (Q8NER1 whole entry E649A): as the sequence (Q8NER1 whole entry) above, with E649A counted along it
Sequence of Transient receptor potential cation channel subfamily V member 1 (Homo sapiens), Q8NER1 [E600V] (Q8NER1 whole entry E600V): as the sequence (Q8NER1 whole entry) above, with E600V counted along it
Sequence of Transient receptor potential cation channel subfamily V member 1 (Homo sapiens), Q8NER1 [C621A] (Q8NER1 whole entry C621A): as the sequence (Q8NER1 whole entry) above, with C621A counted along it
Sequence of Transient receptor potential cation channel subfamily V member 1 (Homo sapiens), Q8NER1 [F660A] (Q8NER1 whole entry F660A): as the sequence (Q8NER1 whole entry) above, with F660A counted along it

inhibition [1] | inhibition [2] | inhibition [3] | inhibition [4] | inhibition [5] | inhibition [6] | inhibition [7] | inhibition [8] | inhibition [9] | inhibition [10] | inhibition [11] | inhibition [12] | inhibition [13] | inhibition [14] | inhibition [15] | inhibition [16] | SMILES
inactive | Active | inactive | Active | Active | inactive | Active | inactive | Active | Active | Active | – | – | – | – | – | C/C=C(\NC(=O)[C@H](C)NC(=O)[C@@H](NC(=O)[C@H](NC(=O)[C@H](Cc1ccccc1)NC(=O)[C@@H](CC(C)C)NC(=O)[C@@H](Cc1ccccc1)NC(=O)CC)[C@@H](C)O)C(C)C)C(=O)O (Propionyl-[dF][dL]F[d(aThr)]VA[Dhb]-OH)
inactive | – | inactive | Active | Active | – | Active | inactive | Active | Active | – | – | – | – | – | – | C/C=C1\NC(=O)[C@H](C)NC(=O)[C@H](C(C)C)NC(=O)[C@H](NC(=O)[C@H](Cc2ccccc2)NC(=O)[C@@H](CC(C)C)NC(=O)[C@@H](Cc2ccccc2)NC(=O)CC)[C@@H](C)OC1=O (Propionyl-[dF][dL]F[d(aThr)]VA[Dhb]; ester 4-C)
– | – | – | – | – | – | – | – | – | – | – | inactive | inactive | inactive | inactive | Active | C/C=C(\NC(=O)[C@H](C)NC(=O)[C@@H](NC(=O)[C@H](NC(=O)[C@H](Cc1ccccc1)NC(=O)[C@@H](CC(C)C)NC(=O)[C@@H](Cc1ccccc1)NC(C)=O)[C@@H](C)O)C(C)C)C(=O)O (Ac-[dF][dL]F[d(aThr)]VA[Dhb]-OH)

From ChEMBL document CHEMBL1781987, “Nobilamides A-H, long-acting transient receptor potential vanilloid-1 (TRPV1) antagonists from mollusk-associated bacteria” (J Med Chem, 2011)
